{"source": "ChEMBL document CHEMBL1212906", "about": "“Apoptotic effects of polyprenylated benzoylphloroglucinol derivatives from the twigs of Garcinia multiflora” (J Nat Prod, 2010)", "key": {"[1]": {"assay": "Induction of apoptosis in human HeLaC3 cells assessed as yellow fluorescent protein/cyan fluorescent protein emission ratio at 100 uM after 72 hrs by FRET assay", "format": "functional, HeLa C3", "method_in_brief": "(§1)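 Caspase-3 FRET biosensor (CFP–DEVD–YFP) HeLa-C3 cells were grown in MEM with 10% FBS, penicillin and streptomycin at 37 °C in 5% CO2. 7500 cells per well were seeded and given compound after 12–16 h (DMSO stock ≥1000× working concentration). A YFP/CFP ratio ≤3 was scored as apoptosis. Triplicates, three repeats.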"}, "[2]": {"assay": "Cytotoxicity against human HeLa cells after 72 hrs by MTT assay"}, "[3]": {"assay": "Induction of apoptosis in human HeLaC3 cells assessed as yellow fluorescent protein/cyan fluorescent protein emission ratio at 25 uM after 72 hrs by FRET assay", "format": "functional, HeLa C3", "method_in_brief": "as §1"}, "[4]": {"assay": "Induction of apoptosis in human HeLaC3 cells assessed as yellow fluorescent protein/cyan fluorescent protein emission ratio at 50 uM after 72 hrs by FRET assay", "format": "functional, HeLa C3", "method_in_brief": "as §1"}, "[5]": {"tested_on": "HeLa C3", "assay": "Induction of apoptosis in human HeLaC3 cells assessed as morphological changes at 50 uM after 24 to 72 hrs", "format": "functional, cell-based", "method_in_brief": "(§2)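 Compound-treated HeLa-C3 biosensor cells were photographed under a microscope at 24, 48 and 72 h. Paclitaxel 500 nM was the positive control and untreated cells the negative control. Cell shrinkage and detachment from the plate were taken as apoptotic morphology.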"}, "[6]": {"tested_on": "HeLa C3", "assay": "Induction of apoptosis in human HeLaC3 cells assessed as morphological changes at 100 uM after 24 to 72 hrs", "format": "functional, cell-based", "method_in_brief": "as §2"}, "[7]": {"tested_on": "HeLa C3", "assay": "Induction of apoptosis in human HeLaC3 cells at 25 uM after 72 hrs", "format": "functional, cell-based", "method_in_brief": "as §1, with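 “concentration). Plates were excited at 440 nm, with emission read at 486 (CFP) and 535 (YFP) nm, for up to 72 h.” for “concentration).”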"}, "[8]": {"tested_on": "HeLa C3", "assay": "Induction of apoptosis in human HeLaC3 cells assessed as morphological changes at 25 uM after 24 to 72 hrs", "format": "functional, cell-based", "method_in_brief": "as §2"}}, "note": "Calls of active or inactive are those of the source. The rule behind the calls is not given here."}
{"smiles": "C=C(C)[C@H](CC=C(C)C)C[C@@]12C[C@@H](CC=C(C)C)C(C)(C)[C@@](CC(O)C(C)(C)O)(C(=O)C(C(=O)c3ccc(O)c(O)c3)=C1O)C2=O", "note": "(stereo partly specified)", "values": [{"measurement": "Ratio", "setting": "[1]", "result": ">3"}, {"measurement": "IC50", "setting": "[2]", "result": 23, "unit": "µM"}, {"measurement": "Ratio", "setting": "[3]", "result": ">3"}, {"measurement": "Ratio", "setting": "[4]", "result": ">3"}]}
{"smiles": "C=C(C)[C@H](CC=C(C)C)C[C@@]12C[C@@H](CC=C(C)C)C(C)(C)[C@@](CCC(C)(C)O)(C(=O)C(C(=O)c3ccc(O)c(O)c3)=C1O)C2=O", "note": "[GARCIMULTIFLORONE D]", "values": [{"measurement": "Ratio", "setting": "[1]", "result": "<=3"}, {"measurement": "IC50", "setting": "[2]", "result": 17.5, "unit": "µM"}, {"measurement": "Activity", "setting": "[5]", "result": "Active"}, {"measurement": "Ratio", "setting": "[3]", "result": ">3"}, {"measurement": "Ratio", "setting": "[4]", "result": "<=3"}]}
{"smiles": "C=C(C)C(O)C[C@H](C[C@@]12C[C@@H](CC=C(C)C)C(C)(C)[C@@](CC=C(C)C)(C(=O)C(C(=O)c3ccc(O)c(O)c3)=C1O)C2=O)C(=C)C", "note": "(stereo partly specified) [GARCIMULTIFLORONE E]", "values": [{"measurement": "Ratio", "setting": "[1]", "result": "<=3"}, {"measurement": "Activity", "setting": "[6]", "result": "Active"}, {"measurement": "IC50", "setting": "[2]", "result": 14.3, "unit": "µM"}, {"measurement": "Ratio", "setting": "[3]", "result": ">3"}, {"measurement": "Ratio", "setting": "[4]", "result": ">3"}]}
{"smiles": "C=C(C)[C@H](CC=C(C)C)C[C@@]12C[C@@H](CC(O)C(C)(C)O)C(C)(C)[C@@](CC=C(C)C)(C(=O)C(C(=O)c3ccc(O)c(O)c3)=C1O)C2=O", "note": "(stereo partly specified) [GARCIMULTIFLORONE F]", "values": [{"measurement": "Ratio", "setting": "[1]", "result": "<=3"}, {"measurement": "IC50", "setting": "[2]", "result": 14.9, "unit": "µM"}, {"measurement": "Activity", "setting": "[5]", "result": "Active"}, {"measurement": "Ratio", "setting": "[3]", "result": ">3"}, {"measurement": "Ratio", "setting": "[4]", "result": "<=3"}]}
{"smiles": "C=C(C)[C@H](CC=C(C)C)C[C@@]12C[C@@H](CC=C(C)C)C(C)(C)[C@@](CC=C(C)C)(C(=O)C(C(=O)c3ccc(O)c(O)c3)=C1O)C2=O", "note": "[GUTTIFERONE F]", "values": [{"measurement": "Ratio", "setting": "[1]", "result": "<=3"}, {"measurement": "Activity", "setting": "[5]", "result": "Active"}, {"measurement": "Ratio", "setting": "[3]", "result": ">3"}, {"measurement": "Ratio", "setting": "[4]", "result": "<=3"}]}
{"smiles": "CC(C)=CC[C@@H]1C[C@]23C[C@H](CC=C(C)C)C(C)(C)[C@](CC=C(C)C)(C(=O)C(C(=O)c4ccc(O)c(O)c4)=C2OC1(C)C)C3=O", "note": "[ISOXANTHOCHYMOL]", "values": [{"measurement": "Ratio", "setting": "[1]", "result": ">3"}, {"measurement": "Ratio", "setting": "[3]", "result": "<=3"}, {"measurement": "Ratio", "setting": "[4]", "result": ">3"}, {"measurement": "Activity", "setting": "[7]", "result": "Active"}, {"measurement": "Activity", "setting": "[8]", "result": "Active"}]}
{"smiles": "O=C1c2c(O)cc(O)cc2O[C@H](c2ccc(O)cc2)[C@H]1c1c(O)cc(O)c2c(=O)cc(-c3ccc(O)c(O)c3)oc12", "note": "[MORELLOFLAVONE]", "values": [{"measurement": "Ratio", "setting": "[1]", "result": ">3"}, {"measurement": "Ratio", "setting": "[3]", "result": ">3"}, {"measurement": "Ratio", "setting": "[4]", "result": ">3"}]}
